Source: ChEMBL document CHEMBL5252646, “Novel thienocycloalkylpyridazinones as useful scaffolds for acetylcholinesterase inhibition and serotonin 5-HT6 receptor interaction” (Bioorg Med Chem, 2023)
Activity calls are given as the source filed them. The rule behind the calls is not given here.

Molecular target: T1, 5-hydroxytryptamine receptor 7 (Homo sapiens, UniProt P34969)
Test: Displacement of [3H]SB269970 from human 5-HT7 receptor expressed in HEK cell membrane at 10 uM incubated for 60 mins by microplate beta scintillation counting analysis
Assay type: cell membranes
Details: not given
How it was run: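 Membranes from HEK cells expressing human 5-HT7, 2 µg per well, with 2 nM [3H]-SB269970, 60 min at 37 °C. Buffer Tris-HCl 50 mM, 4 mM CaCl2, 1 mM ascorbic acid, 0.1 mM pargyline, pH 7.4. Nonspecific binding with 25 µM clozapine. Filtered, scintillation counted. Duplicates. Displacement as % at 10 µM.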

T1 sequence (P34969 whole entry): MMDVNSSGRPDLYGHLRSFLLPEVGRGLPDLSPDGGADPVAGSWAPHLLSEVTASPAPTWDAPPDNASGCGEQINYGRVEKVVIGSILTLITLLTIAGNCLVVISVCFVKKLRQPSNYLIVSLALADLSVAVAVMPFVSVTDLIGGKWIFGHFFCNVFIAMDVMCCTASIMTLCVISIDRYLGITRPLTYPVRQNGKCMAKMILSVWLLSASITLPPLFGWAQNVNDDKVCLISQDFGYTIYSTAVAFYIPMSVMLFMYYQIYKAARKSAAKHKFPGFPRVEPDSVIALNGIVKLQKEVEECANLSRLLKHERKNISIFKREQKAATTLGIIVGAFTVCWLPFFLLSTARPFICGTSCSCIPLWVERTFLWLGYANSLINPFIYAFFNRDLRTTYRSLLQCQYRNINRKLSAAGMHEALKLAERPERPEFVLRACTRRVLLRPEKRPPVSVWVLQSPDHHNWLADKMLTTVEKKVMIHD

SMILES | inhibition [%]
O=C1CC2CCc3ccsc3C2=NN1CN1CCN(Cc2ccccc2)CC1 (stereo not drawn) | 23
CCN(CC)CCCCN1N=C2c3sccc3CCC2CC1=O (stereo not drawn) | 10
CN(C)CCCCN1N=C2c3sccc3CCC2CC1=O (stereo not drawn) | 24
O=C1CC2CCc3ccsc3C2=NN1CCN1CCN(Cc2ccccc2)CC1 (stereo not drawn) | 26
O=C1CC2CCc3ccsc3C2=NN1CCCCN1CCCC1 (stereo not drawn) | 16

Molecular target: T1, 5-hydroxytryptamine receptor 7
Test: Displacement of [3H]SB269970 from human 5-HT7 receptor expressed in HEK cell membrane incubated for 60 mins by microplate beta scintillation counting analysis
Assay type: cell membranes
Details: not given

SMILES | Ki [nM]
O=C1CC2CCc3ccsc3C2=NN1CCCCN1CCN(Cc2ccccc2)CC1 (stereo not drawn) | 995
O=C1CC2Cc3ccsc3C2=NN1CCCCN1CCN(Cc2ccccc2)CC1 (stereo not drawn) | 1000
O=C1CC2CCc3ccsc3C2=NN1Cc1ccc(CN2CCN(Cc3ccccc3)CC2)cc1 (stereo not drawn) | 2110
O=C1CC2CCCc3ccsc3C2=NN1CCCCN1CCN(Cc2ccccc2)CC1 (stereo not drawn) | 976

Molecular target: T2, Acetylcholinesterase (Homo sapiens, UniProt P22303)
T2 sequence (P22303 whole entry): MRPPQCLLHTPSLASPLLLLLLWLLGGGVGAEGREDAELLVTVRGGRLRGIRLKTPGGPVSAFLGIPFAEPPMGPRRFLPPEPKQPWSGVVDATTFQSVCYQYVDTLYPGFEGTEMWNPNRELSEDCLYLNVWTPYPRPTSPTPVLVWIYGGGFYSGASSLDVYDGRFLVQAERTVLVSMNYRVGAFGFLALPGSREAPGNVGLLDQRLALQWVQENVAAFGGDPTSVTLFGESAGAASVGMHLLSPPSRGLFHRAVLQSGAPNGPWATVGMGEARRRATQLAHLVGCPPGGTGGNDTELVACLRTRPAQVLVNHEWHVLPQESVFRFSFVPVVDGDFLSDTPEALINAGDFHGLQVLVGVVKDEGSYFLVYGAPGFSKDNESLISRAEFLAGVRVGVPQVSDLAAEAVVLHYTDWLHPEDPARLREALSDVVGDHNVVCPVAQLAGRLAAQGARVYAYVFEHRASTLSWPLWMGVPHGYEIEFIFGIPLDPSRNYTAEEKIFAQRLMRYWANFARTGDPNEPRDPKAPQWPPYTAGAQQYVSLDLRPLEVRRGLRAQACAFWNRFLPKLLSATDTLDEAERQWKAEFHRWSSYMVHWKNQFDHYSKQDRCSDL
Test: Competitive inhibition of human AChE using acetylthiocholine iodide as substrate preincubated with enzyme for 20 mins followed by varing concentrations of substrate addition and measured for 5 mins by Lineweaver-Burk plot analysis
Details: not given
How it was run: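 Human AChE, Ellman spectrophotometric method in 96-well format, run in triplicate. Kinetics: six acetylthiocholine concentrations (0.033 to 0.2 mM) crossed with four inhibitor concentrations (0–300 nM). Analysed by the Michaelis-Menten approach; kinetic parameters from nonlinear regression.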

SMILES | Ki [nM]
O=C1CC2CCc3ccsc3C2=NN1CCN1CCN(Cc2ccccc2)CC1 (stereo not drawn) | 123

Molecular target: T3, 5-hydroxytryptamine receptor 1A (Homo sapiens) (UniProt P08908)
T3 sequence (whole entry): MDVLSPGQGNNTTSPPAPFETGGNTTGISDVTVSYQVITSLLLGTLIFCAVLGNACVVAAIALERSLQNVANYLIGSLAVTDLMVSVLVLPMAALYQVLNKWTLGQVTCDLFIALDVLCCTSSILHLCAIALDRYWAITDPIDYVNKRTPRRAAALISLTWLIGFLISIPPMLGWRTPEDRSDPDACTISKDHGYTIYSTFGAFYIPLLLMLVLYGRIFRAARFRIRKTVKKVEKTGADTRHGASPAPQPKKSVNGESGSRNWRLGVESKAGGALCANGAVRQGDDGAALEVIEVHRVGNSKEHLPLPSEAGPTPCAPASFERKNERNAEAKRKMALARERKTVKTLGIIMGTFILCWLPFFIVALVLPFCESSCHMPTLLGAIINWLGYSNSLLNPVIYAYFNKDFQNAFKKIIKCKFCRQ
Test: Displacement of [3H]-8-OH-DPAT from human 5-HT1A receptor expressed in HEK cell membrane at 10 uM incubated for 120 mins by microplate beta scintillation counting analysis
Assay type: cell membranes
Details: not given
How it was run: (§1)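 Membranes from HEK cells expressing human 5-HT1A, 10 µg per well, with 1 nM [3H]-8-OH-DPAT, 120 min at 37 °C. Buffer 50 mM Tris-HCl, 5 mM MgSO4, pH 7.4. Nonspecific binding with 10 µM 5-HT. Filtered on PEI-treated GF/C and washed, then scintillation counted. Duplicates.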

SMILES | inhibition [%]
O=C1CC2CCc3ccsc3C2=NN1CN1CCN(Cc2ccccc2)CC1 (stereo not drawn) | 24
CN(C)CCCCN1N=C2c3sccc3CCC2CC1=O (stereo not drawn) | 37

Molecular target: T4, 5-hydroxytryptamine receptor 1A (Homo sapiens, UniProt P08908)
T4 sequence (P08908 whole entry): T3 sequence (whole entry)
Test: Displacement of [3H]-8-OH-DPAT from human 5-HT1A receptor expressed in HEK cell membrane incubated for 120 mins by microplate beta scintillation counting analysis
Assay type: cell membranes
Details: not given
How it was run: as §1

SMILES | Ki [nM]
CCN(CC)CCCCN1N=C2c3sccc3CCC2CC1=O (stereo not drawn) | 8630
O=C1CC2CCc3ccsc3C2=NN1CCCCN1CCN(Cc2ccccc2)CC1 (stereo not drawn) | 496
O=C1CC2Cc3ccsc3C2=NN1CCCCN1CCN(Cc2ccccc2)CC1 (stereo not drawn) | 614
O=C1CC2CCc3ccsc3C2=NN1Cc1ccc(CN2CCN(Cc3ccccc3)CC2)cc1 (stereo not drawn) | 786
O=C1CC2CCCc3ccsc3C2=NN1CCCCN1CCN(Cc2ccccc2)CC1 (stereo not drawn) | 414
O=C1CC2CCc3ccsc3C2=NN1CCN1CCN(Cc2ccccc2)CC1 (stereo not drawn) | 1080
O=C1CC2CCc3ccsc3C2=NN1CCCCN1CCCC1 (stereo not drawn) | 3530

Molecular target: T5, 5-hydroxytryptamine receptor 6 (Homo sapiens, UniProt P50406)
T5 sequence (P50406 whole entry): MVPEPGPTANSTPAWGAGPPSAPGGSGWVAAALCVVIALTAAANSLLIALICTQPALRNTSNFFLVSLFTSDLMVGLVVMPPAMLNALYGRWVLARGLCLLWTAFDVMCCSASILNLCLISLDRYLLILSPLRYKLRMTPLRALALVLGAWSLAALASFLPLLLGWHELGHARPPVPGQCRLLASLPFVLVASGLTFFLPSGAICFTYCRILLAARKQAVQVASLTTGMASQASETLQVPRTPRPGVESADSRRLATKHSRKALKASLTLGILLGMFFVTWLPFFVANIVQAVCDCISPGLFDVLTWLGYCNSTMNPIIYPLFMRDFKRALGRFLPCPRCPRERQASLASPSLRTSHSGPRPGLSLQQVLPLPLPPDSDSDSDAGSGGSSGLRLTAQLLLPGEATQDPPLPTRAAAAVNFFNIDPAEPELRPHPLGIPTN
Test: Displacement of [3H]-LSD from human 5-HT6 receptor expressed in HEK cell membrane at 10 uM incubated for 60 mins by microplate beta scintillation counting analysis
Assay type: cell membranes
Details: not given
How it was run: (§2)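 Membranes from HEK cells expressing human 5-HT6, 5 µg per well, with 2 nM [3H]-LSD, 60 min at 37 °C. Buffer 50 mM Tris-HCl, 10 mM MgCl2, 0.5 mM EDTA, pH 7.4. Nonspecific binding with 100 µM 5-HT. Filtered on GF/C, scintillation counted.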

SMILES | inhibition [%]
O=C1CC2CCc3ccsc3C2=NN1CN1CCN(Cc2ccccc2)CC1 (stereo not drawn) | 28
CCN(CC)CCCCN1N=C2c3sccc3CCC2CC1=O (stereo not drawn) | 27
CN(C)CCCCN1N=C2c3sccc3CCC2CC1=O (stereo not drawn) | 36
O=C1CC2CCc3ccsc3C2=NN1CCCCN1CCCC1 (stereo not drawn) | 33

Molecular target: T5, 5-hydroxytryptamine receptor 6
Test: Displacement of [3H]-LSD from human 5-HT6 receptor expressed in HEK cell membrane incubated for 60 mins by microplate beta scintillation counting analysis
Assay type: cell membranes
Details: not given
How it was run: as §2

SMILES | Ki [nM]
O=C1CC2CCc3ccsc3C2=NN1CCCCN1CCN(Cc2ccccc2)CC1 (stereo not drawn) | 3300
O=C1CC2Cc3ccsc3C2=NN1CCCCN1CCN(Cc2ccccc2)CC1 (stereo not drawn) | 3970
O=C1CC2CCc3ccsc3C2=NN1Cc1ccc(CN2CCN(Cc3ccccc3)CC2)cc1 (stereo not drawn) | 1260
O=C1CC2CCCc3ccsc3C2=NN1CCCCN1CCN(Cc2ccccc2)CC1 (stereo not drawn) | 1430
O=C1CC2CCc3ccsc3C2=NN1CCN1CCN(Cc2ccccc2)CC1 (stereo not drawn) | 1670

Molecular target: T6, Cholinesterase (Homo sapiens, UniProt P06276)
T6 sequence (P06276 whole entry): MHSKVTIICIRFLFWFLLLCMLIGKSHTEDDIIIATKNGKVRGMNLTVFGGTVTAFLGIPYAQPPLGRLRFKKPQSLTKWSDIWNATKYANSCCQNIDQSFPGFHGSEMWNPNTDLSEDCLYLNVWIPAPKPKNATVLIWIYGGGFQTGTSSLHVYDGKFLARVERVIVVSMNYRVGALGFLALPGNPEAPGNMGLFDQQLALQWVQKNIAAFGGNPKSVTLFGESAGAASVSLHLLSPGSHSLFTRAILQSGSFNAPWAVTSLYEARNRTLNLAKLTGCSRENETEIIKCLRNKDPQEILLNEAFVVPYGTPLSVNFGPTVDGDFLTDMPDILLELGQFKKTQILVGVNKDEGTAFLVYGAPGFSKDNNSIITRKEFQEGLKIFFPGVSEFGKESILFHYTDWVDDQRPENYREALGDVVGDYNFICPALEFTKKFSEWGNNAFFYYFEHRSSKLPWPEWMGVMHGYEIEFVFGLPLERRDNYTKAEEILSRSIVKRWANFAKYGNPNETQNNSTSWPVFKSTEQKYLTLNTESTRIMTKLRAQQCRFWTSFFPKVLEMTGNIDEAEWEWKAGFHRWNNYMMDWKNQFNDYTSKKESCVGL
Test: Inhibition of human BChE using butyrylthiocholine iodide as substrate at 10 uM preincubated with enzyme for 20 mins followed by substrate addition and measured for 5 mins by Ellman's spectrophotometric method
Details: time 25.0 min

SMILES | inhibition
CCN(CC)CCCCN1N=C2c3sccc3CCC2CC1=O (stereo not drawn) | inactive
O=C1CC2CCc3ccsc3C2=NN1CCCCN1CCN(Cc2ccccc2)CC1 (stereo not drawn) | 45%
O=C1CC2Cc3ccsc3C2=NN1CCCCN1CCN(Cc2ccccc2)CC1 (stereo not drawn) | 11%
CN(C)CCCCN1N=C2c3sccc3CCC2CC1=O (stereo not drawn) | inactive
O=C1CC2CCc3ccsc3C2=NN1CCCCN1CCCC1 (stereo not drawn) | 14%

Molecular target: T6, Cholinesterase
Test: Inhibition of human BChE using butyrylthiocholine iodide as substrate preincubated with enzyme for 20 mins followed by substrate addition and measured for 5 mins by Ellman's spectrophotometric method
Details: not given

SMILES | IC50 [nM]
O=C1CC2CCc3sccc3C2=NN1CCCCN1CCN(Cc2ccccc2)CC1 (stereo not drawn) | 3300
O=C1CC2CCc3ccsc3C2=NN1CN1CCN(Cc2ccccc2)CC1 (stereo not drawn) | 5580
O=C1CC2CCc3ccsc3C2=NN1Cc1ccc(CN2CCN(Cc3ccccc3)CC2)cc1 (stereo not drawn) | 9700
O=C1CC2CCCc3ccsc3C2=NN1CCCCN1CCN(Cc2ccccc2)CC1 (stereo not drawn) | 4130
O=C1CC2CCc3ccsc3C2=NN1CCN1CCN(Cc2ccccc2)CC1 (stereo not drawn) | 5110

Molecular target: T2, Acetylcholinesterase
Test: Inhibition of human AChE using acetylthiocholine iodide as substrate preincubated with enzyme for 20 mins followed by substrate addition and measured for 5 mins by Ellman's spectrophotometric method
Details: not given

SMILES | IC50 [nM]
O=C1CC2CCc3sccc3C2=NN1CCCCN1CCN(Cc2ccccc2)CC1 (stereo not drawn) | 860
O=C1CC2CCc3ccsc3C2=NN1CN1CCN(Cc2ccccc2)CC1 (stereo not drawn) | 13600
CCN(CC)CCCCN1N=C2c3sccc3CCC2CC1=O (stereo not drawn) | 2930
O=C1CC2CCc3ccsc3C2=NN1CCCCN1CCN(Cc2ccccc2)CC1 (stereo not drawn) | 756
O=C1CC2Cc3ccsc3C2=NN1CCCCN1CCN(Cc2ccccc2)CC1 (stereo not drawn) | 538
CN(C)CCCCN1N=C2c3sccc3CCC2CC1=O (stereo not drawn) | 6360
O=C1CC2CCc3ccsc3C2=NN1Cc1ccc(CN2CCN(Cc3ccccc3)CC2)cc1 (stereo not drawn) | 3650
O=C1CC2CCCc3ccsc3C2=NN1CCCCN1CCN(Cc2ccccc2)CC1 (stereo not drawn) | 1230
O=C1CC2CCc3ccsc3C2=NN1CCN1CCN(Cc2ccccc2)CC1 (stereo not drawn) | 170
O=C1CC2CCc3ccsc3C2=NN1CCCCN1CCCC1 (stereo not drawn) | 1160
